# “Also recorded” adds a separate entry of the source. Where no end group is shown, it is not given here.
# What was measured:
# [1] = tested on: pSmad1 in THP-1 AML cells; assay: Western blot of pSmad1 in THP-1 cells; assay type: cell-based, human; conditions: 3 days
# Method in brief: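 THP-1 cells were exposed for 3 days to 0.5 μM unmodified or N-PEG dendrimer, or 2.0 μM C-PEG dendrimer. Lysis was in Triton or RIPA buffer with protease inhibitors, followed by boiling in Laemmli/β-mercaptoethanol at 95 °C for 5 min. SDS-PAGE immunoblots were probed for phospho-Smad1 against total Smad1 and developed by ECL.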
# [2] = tested on: BMPR1A-HA membrane staining in H1581 cells; assay: Immunofluorescence of BMPR1A-HA membrane localization in H1581 cells; assay type: cell-based, human; conditions: H1581 transfected with BMPR1A-HA, 0.5 μM dendrimer, 3 days
# [3] = tested on: Xenopus tropicalis embryos; assay: Xenopus embryo blastocoel microinjection, phenotype; assay type: in vivo; conditions: 20 nl of 50 μM dendrimer into blastocoel at stage 9
# Method in brief: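 X. tropicalis embryos from in vitro fertilization received 20 nl of 50 μM dendrimer in PBS into the blastocoel at stage 9, with bmp4 mRNA at the 4-cell stage as comparator. Embryos were cultured to tailbud stage 28 and scored blind for head size and ventral structures across two independent experiments.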
# [4] = molecular target: RSPO2^TSP1–BMPR1A^ECD interaction (Homo sapiens, UniProt P36894); assay: In vitro competitive binding assay; conditions: for reduction of RSPO2^TSP1–BMPR1A^ECD interaction: 100 μM monomeric peptide, 3 h, AP activity, n = 2 to 3 experimental replicates
# Method in brief: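 Plates were coated overnight at 4 °C with 1 to 2 μg anti-HA and blocked 1 h in 5% BSA/TBST. HA-RSPO2 TSP1 conditioned medium was captured overnight. AP-BMPR1A ECD was then added for 3 h with 100 μM monomeric peptide (Cys→Ser; in DPBS pH 7.4) or a peptide concentration series. After TBST washes, bound AP was read with chemiluminescent substrate, and IC50 was fitted.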
# RSPO2–BMPR1A interaction = assay: Cell surface–binding assay, RSPO2-AP on BMPR1A-transfected HEK293T cells; assay type: cell-based, human; conditions: for RSPO2 binding to BMPR1A transfected cells / RSPO2–BMPR1A binding after long-term dendrimer treatment: 20 μM dendrimer; for RSPO2 binding to BMPR1A transfected cells: n = 3; for RSPO2–BMPR1A binding after long-term dendrimer treatment: 16 h
# Method in brief: (§1)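 HEK293T cells were transfected with BMPR1A-HA or LGR4. They were incubated with RSPO2-AP or RSPO3-AP conditioned medium from transiently transfected HEK293T cells, plus 20 μM dendrimer or 50 μM monomeric peptide, for 3 h or 16 h. Surface-bound AP was developed with BM-Purple chromogenic substrate, then imaged and quantified.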
# [5] = tested on: WNT-mediated activation of β-catenin in H1581 cells; assay: Western blot of activated β-catenin in H1581 cells treated with WNT3A; assay type: cell-based, human; conditions: 0.5 μM dendrimer
# THP-1 cells = assay: Flow cytometry of CD11B^+ THP-1 cells; assay type: cell-based, human; conditions: THP-1, 3 days, 0.5/1.0/1.5 μM nonmodified, 2.0/3.0 μM N-PEG, 3.0/4.0 μM C-PEG dendrimer
# [6] = tested on: WNT signaling (TopFlash reporter); assay: WNT-responsive TopFlash reporter assay in Xenopus embryos; assay type: in vivo, Xenopus tropicalis; conditions: 20 nl of 50 μM dendrimer at stage 9, firefly normalized to Renilla
# Method in brief: (§2)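 X. tropicalis embryos were co-injected at the 2-cell stage with 200 pg Vent-Luc (BMP) or Topflash (WNT) plus 100 pg Renilla-TK plasmid. At stage 9, 20 nl of 50 μM dendrimer in PBS went into the blastocoel; controls were bmp4 mRNA or lrp6 morpholino. Three pools of four embryos each were lysed at stage 14 to 15 for dual luciferase, firefly normalized to Renilla. Unpaired t test or one-way ANOVA.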
# [7] = tested on: P38 MAPK and P44/42 MAPK phosphorylation in HEPG2 cells; assay: Western blot of pP38 and pP44/42 MAP kinases in HEPG2 cells; assay type: cell-based, human; conditions: HEPG2, BMP4 + RSPO2, 0.5 μM dendrimer, 1 h, starved overnight
# RSPO3 binding to BMPR1A = assay: Cell surface–binding assay, RSPO3-AP on BMPR1A-transfected HEK293T cells; assay type: cell-based, human; conditions: 20 μM non-PEGylated dendrimer, 3 h; n = 3
# Method in brief: as §1
# [8] = tested on: BMP signaling (Vent2 reporter); assay: BMP-responsive Vent2 reporter assay in Xenopus embryos; assay type: in vivo, Xenopus tropicalis; conditions: 20 nl of 50 μM dendrimer at stage 9, firefly normalized to Renilla
# Method in brief: as §2
# [9] = tested on: BMP target gene expression (sizzled); assay: Whole-mount in situ hybridization of sizzled in Xenopus gastrulae; assay type: in vivo, Xenopus tropicalis; conditions: 20 nl of 50 μM dendrimer at stage 9, gastrulae stage 11
# Method in brief: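 X. tropicalis embryos were injected at stage 9 into the blastocoel with 20 nl of 50 μM dendrimer in PBS; bmp4 mRNA injected radially at the 4-cell stage served as control. Embryos were fixed at gastrula stage 11 and processed by whole-mount in situ hybridization with a digoxigenin-labeled antisense sizzled probe. The sizzled-expressing area was quantified, pooled from two independent experiments.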
# pSmad1 in H1581 cells = assay: Western blot of pSmad1 in H1581 cells; assay type: cell-based, human; conditions: H1581 (elevated RSPO2), 0.5 μM dendrimer, 3 days
# [10] = tested on: BMP4 signaling (pSmad1) in HEPG2 cells; assay: Western blot of pSmad1 in HEPG2 cells; assay type: cell-based, human
# LGR4 = assay: Cell surface–binding assay, RSPO2-AP on LGR4-transfected HEK293T cells; assay type: cell-based, human; conditions: 20 μM dendrimer, 3 h
# Method in brief: as §1
# [11] = 0.5 μM nonmodified or N-PEG dendrimer
# Chain of RSPO2^TSP1–BMPR1A^ECD interaction (P36894 24-152 limits assumed): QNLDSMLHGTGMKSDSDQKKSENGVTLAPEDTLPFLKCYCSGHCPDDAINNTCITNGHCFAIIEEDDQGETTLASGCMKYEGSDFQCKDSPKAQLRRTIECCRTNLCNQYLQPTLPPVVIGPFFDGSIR
substance,measurement,setting,value
KMTMR [KR],pSmad1 induction in THP-1 cells,[1]; [11],but not KR^d treatment
same,increase in the number of cells showing BMPR1A-HA membrane staining,[2],but not KR^d treatment
same,embryotoxicity,[3],no embryotoxicity
same,effect on RSPO2–BMPR1A interaction in vitro (Fig. S2A),"[4]; peptide treatment, concentration not given",did not affect RSPO2–BMPR1A interaction
same,RSPO2 binding to BMPR1A transfected cells,RSPO2–BMPR1A interaction; 3 h,no effect
(PEG-KMTMR)8-Lys4-Lys2-Lys-β-Ala [N-PEG KR^d],RSPO2 binding to BMPR1A transfected cells,RSPO2–BMPR1A interaction; 3 h,no effect
(RNNRTSGFKW-PEG)8-Lys4-Lys2-Lys-β-Ala [C-PEG RW^d],pSmad1 induction in THP-1 cells,[1]; 2.0 μM C-PEG dendrimer,Elevated pSmad1 levels
PEG-RW: RW peptide mini-PEGylated at both N and C termini ({mini‑PEG}-RNNRTSGFKW-{mini‑PEG}),"inhibition of RSPO2-AP binding to BMPR1A-transfected cells, short-term","RSPO2–BMPR1A interaction; 50 μM PEGylated monomeric peptide, 3 h",inhibited RSPO2–BMPR1A interaction
DTILSPTIAE [DE],reduction of RSPO2^TSP1–BMPR1A^ECD interaction,[4],greater than 50%
RNNRTSGFKW [RW],pSmad1 induction in THP-1 cells,[1]; [11],induced pSmad1
same,WNT-mediated activation of β-catenin,[5],no effect
same,increase in the number of cells showing BMPR1A-HA membrane staining,[2],approximately threefold
same,induction of the number of CD11B^+ cells,THP-1 cells,~10 fold
same,embryotoxicity,[3]; listed as RW^d,no Xenopus embryotoxicity
same,WNT signaling (TopFlash reporter),[6],no effect on WNT signaling
same,rescue of RSPO2-mediated decrease of pP38 and pP44/42 levels,[7],rescued the RSPO2-mediated decrease of pP38 and pP44/42 levels
same,RSPO3 binding to BMPR1A transfected cells,RSPO3 binding to BMPR1A,unable to abolish RSPO3 binding
same,endogenous BMP signaling (Vent2 reporter),[8],enhanced endogenous BMP signaling
same,reduction of RSPO2^TSP1–BMPR1A^ECD interaction,[4],strongest inhibition; also recorded: greater than 50%
same,sizzled expression,[9],expanded BMP target gene expression (sizzled) toward the dorsal side
same,phosphorylation of Smad1,pSmad1 in H1581 cells,increased phosphorylation of Smad1
same,pSmad1 level without simultaneous treatment of RSPO2,"[10]; HEPG2, 0.5 μM dendrimer, 3 days",no effect on pSmad1 level
same,rescue of RSPO2-mediated decrease of pSmad1 levels,"[10]; HEPG2, BMP4 + RSPO2, 0.5 μM dendrimer, 1 h, starved 3 h",rescued the RSPO2-mediated
same,rescue of RSPO3-mediated decrease of pSmad1 levels,"[10]; HEPG2, BMP4 + RSPO3, 0.5 μM dendrimer, 1 h, starved 3 h",not the RSPO3-mediated decrease of pSmad1 levels
same,RSPO2 binding to LGR4 transfected cells,LGR4,without affecting LGR4 binding
same,RSPO2 binding to BMPR1A transfected cells,RSPO2–BMPR1A interaction; 3 h,abolished RSPO2 binding
same,RSPO2–BMPR1A binding after long-term dendrimer treatment,RSPO2–BMPR1A interaction,completely disrupt RSPO2–BMPR1A binding
SRRSKMTMRHSPG [SG],reduction of RSPO2^TSP1–BMPR1A^ECD interaction,[4],greater than 50%
(PEG-RNNRTSGFKW)8-Lys4-Lys2-Lys-β-Ala [N-PEG RW^d],RSPO2 binding to BMPR1A transfected cells,RSPO2–BMPR1A interaction; 3 h,abolished RSPO2 binding
same,RSPO2–BMPR1A binding after long-term dendrimer treatment,RSPO2–BMPR1A interaction,completely disrupt RSPO2–BMPR1A binding
